The text below walks through data of ChEMBL document CHEMBL1138753, “Synthesis and biological activity of analogues of the antimicrotubule agent N,beta,beta-trimethyl-L-phenylalanyl-N(1)-[(1S,2E)-3-carboxy-1-isopropylbut-2-enyl]- N(1),3-dimethyl-L-valinamide (HTI-286)” (J Med Chem, 2004).

Structures are written as SMILES.

Assay [1] can be described thus: Concentration required to inhibit tumor cell growth in KB-3-1 cells. The format is functional, cell-based, Homo sapiens. The method, boiled down: (§1)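 Cytotoxicity was measured in paclitaxel-sensitive KB-3-1 cells and in KB-8-5 and KB-V1 cells, which express moderate and high P-glycoprotein respectively. Result is the average IC50 (nM) ± SEM; SEM is omitted where it is below 10% of the average.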

Assay [2] has as its target Tubulin beta-1 chain (Homo sapiens, UniProt Q9H4B7). Kind of assay: Percent inhibition of tubulin polymerization at 0.3 uM concentration. The class given is functional.
In assay [3] the test system is KB. Kind of assay: Concentration required to inhibit tumor cell growth in KB-V1 cells. The class given is functional, cell-based. The settings on record: Homo sapiens. The gist of the method:
as §1

Assay [4] concerns KB. Briefly: Concentration required to inhibit tumor cell growth in KB-8-5 cells. The class given is functional, cell-based, Homo sapiens. The gist of the method:
as §1

Sequence of Tubulin beta-1 chain (Q9H4B7 whole entry): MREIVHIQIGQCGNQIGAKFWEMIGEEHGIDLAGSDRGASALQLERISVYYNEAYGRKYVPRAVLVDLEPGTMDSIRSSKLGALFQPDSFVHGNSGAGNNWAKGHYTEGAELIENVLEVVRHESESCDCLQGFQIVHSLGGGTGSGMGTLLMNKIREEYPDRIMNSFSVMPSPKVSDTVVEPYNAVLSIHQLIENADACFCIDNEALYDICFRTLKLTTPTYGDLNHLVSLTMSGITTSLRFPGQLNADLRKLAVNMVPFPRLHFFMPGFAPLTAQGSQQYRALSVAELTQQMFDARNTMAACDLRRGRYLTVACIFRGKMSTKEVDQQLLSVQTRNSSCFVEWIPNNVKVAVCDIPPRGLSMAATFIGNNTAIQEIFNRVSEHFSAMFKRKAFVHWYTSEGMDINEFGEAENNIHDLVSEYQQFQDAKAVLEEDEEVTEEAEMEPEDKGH

With `CN[C@H](C(=O)N[C@H](C(=O)N(C)[C@H](/C=C(\C)C(=O)NCc1ccc(-c2ccccc2)cc1)C(C)C)C(C)(C)C)C(C)(C)c1ccccc1`, the IC50 (as a rule, the concentration that gives 50% inhibition) was 667 nM in assay [1] (Homo sapiens, KB 3-1); more than 3000 nM in assay [3]; 1680 nM in assay [4] (Homo sapiens, KB). Moreover, the inhibition – broadly, the drop in the measured response relative to a control, in per cent – in assay [2] was 11%.
On the same counts, the results for `CS[C@H](C(=O)N[C@H](C(=O)N(C)[C@H](/C=C(\C)C(=O)O)C(C)C)C(C)(C)C)C(C)(C)c1ccccc1` are 691 nM, more than 6000 nM, 1150 nM and 79%.
As for `CNC(=O)CN[C@H](C(=O)N[C@H](C(=O)N(C)[C@H](/C=C(\C)C(=O)O)C(C)C)C(C)(C)C)C(C)(C)c1ccccc1`, the IC50 in assay [1] (Homo sapiens, KB 3-1) was more than 3000 nM; in assay [3], more than 3000 nM; in assay [4] (Homo sapiens, KB), more than 3000 nM. In assay [2], the inhibition came to 0%.
On to `C/C(=C\[C@H](C(C)C)N(C)C(=O)[C@@H](NC(=O)[C@@H](N)C(C)(C)c1ccccc1)C(C)(C)C)C(=O)O` (stereo in doubt; 20) [listing 1 of 2 here], for which the values for the half-maximal inhibitory concentration (IC50) in assay [1] (kb 3-1), in assay [3] and in assay [4] (kb) were 427 nM, more than 3000 nM and 550 nM, respectively.
Regarding `CN[C@H](C(=O)N[C@H](C(=O)N(C)[C@H](/C=C(\C)C(N)=O)C(C)C)C(C)(C)C)C(C)(C)c1ccccc1`, the IC50 was 65 nM in assay [1] (Homo sapiens, KB 3-1); more than 3000 nM in assay [3]; 162 nM in assay [4] (Homo sapiens, KB). Moreover, the inhibition in assay [2] was determined as 72%.
On the same counts, the results for `C/C(=C\[C@H](C(C)C)N(C)C(=O)[C@@H](NC(=O)[C@@H](Cc1ccccc1)C(C)(C)c1ccccc1)C(C)(C)C)C(=O)O` are 1690 nM, more than 6000 nM, 2240 nM and 46%.
The matching figures for `CO[C@H](C(=O)N[C@H](C(=O)N(C)[C@H](/C=C(\C)C(=O)O)C(C)C)C(C)(C)C)C(C)(C)c1ccccc1`: 1420 nM, more than 3000 nM, 1230 nM and 54%.
As for `CCN[C@H](C(=O)N[C@H](C(=O)N(C)[C@H](/C=C(\C)C(=O)O)C(C)C)C(C)(C)C)C(C)(C)c1ccccc1`, the IC50 in assay [1] (Homo sapiens, KB 3-1) amounted to 1.6 nM; in assay [3], 114 nM; in assay [4] (Homo sapiens, KB) it was 2.4 nM. The same molecule gave an inhibition in assay [2] of 96%.
For the molecule `CN[C@H](C(=O)N[C@H](C(=O)N(C)[C@H](/C=C(\C)C(=O)O)C(C)C)C(C)(C)C)[C@@H](C)c1ccccc1`, the half-maximal inhibitory concentration (IC50) in assay [1] (Homo sapiens, KB 3-1) is 207 nM; in assay [3], more than 3000 nM; in assay [4] (Homo sapiens, KB), 414 nM. The inhibition in assay [2] came to 84%.
The matching figures for `CNCC(=O)N[C@H](C(=O)N[C@H](C(=O)N(C)[C@H](/C=C(\C)C(=O)O)C(C)C)C(C)(C)C)C(C)(C)c1ccccc1`: 1400 nM, more than 3000 nM, 2120 nM and 4%.
The matching figures for `CCC[C@H](NC(=O)[C@@H](NC)C(C)(C)c1ccccc1)C(=O)N(C)[C@H](/C=C(\C)C(=O)O)C(C)C`: 15 nM, 575 nM, 19 nM and 51%.
On the same counts, the results for `CN[C@H](C(=O)N[C@@H](Cc1ccccc1)C(=O)N(C)[C@H](/C=C(\C)C(=O)O)C(C)C)C(C)(C)c1ccccc1` are 1320 nM, more than 3000 nM, 2400 nM and 40%.
In the case of `C/C(=C\[C@H](C(C)C)N(C)C(=O)[C@@H](NC(=O)[C@H](Cc1ccccc1)C(C)(C)c1ccccc1)C(C)(C)C)C(=O)O`, the IC50 in assay [1] (Homo sapiens, KB 3-1) was 1690 nM; in assay [3] it was more than 6000 nM; in assay [4] (Homo sapiens, KB), 2240 nM. In assay [2], this molecule yielded an inhibition of 46%.
On the same counts, the results for `CN[C@H](C(=O)N[C@H](C(=O)N(C)[C@H](/C=C(\C)C(=O)O)Cc1ccccc1)C(C)(C)C)C(C)(C)c1ccccc1` are 479 nM, more than 3000 nM, 1320 nM and 44%.
The matching figures for `CN[C@H](C(=O)N[C@@H](C)C(=O)N(C)[C@H](/C=C(\C)C(=O)O)C(C)C)C(C)(C)c1ccccc1`: 381 nM, more than 3000 nM, 902 nM and 8%.
The matching figures for `CN[C@H](C(=O)N[C@H](C(=O)N(C)[C@H](/C=C(\C)C(=O)O)C(C)C)C(C)(C)C)C(C)(C)c1ccc(-c2ccccc2)cc1`: 3.2 nM, 177 nM, 6.8 nM and 86%.
Regarding `C=CC[C@@H](C(=O)N[C@H](C(=O)N(C)[C@H](/C=C(\C)C(=O)O)C(C)C)C(C)(C)C)C(C)(C)c1ccccc1`, the IC50 in assay [1] (Homo sapiens, KB 3-1) was 1150 nM; in assay [3], more than 6000 nM; in assay [4] (Homo sapiens, KB) it was 1200 nM. Also, in assay [2], the inhibition was determined as 63%.
The matching figures for `CN[C@H](C(=O)N[C@H](C(=O)N(C)[C@H](/C=C(\C)C(=O)O)C(C)C)C(C)(C)C)C(C)(C)Cc1ccccc1`: 3 nM, 219 nM, 6 nM and 87%.
On the same counts, the results for `C/C(=C\[C@H](C(C)C)N(C)C(=O)[C@@H](NC(=O)[C@@H](O)C(C)(C)c1ccccc1)C(C)(C)C)C(=O)O` are more than 3000 nM, more than 3000 nM, more than 3000 nM and 21%.
On the same counts, the results for `CCCCCCCCOC(=O)/C(C)=C/[C@H](C(C)C)N(C)C(=O)[C@@H](NC(=O)[C@@H](NC)C(C)(C)c1ccccc1)C(C)(C)C` are 150 nM, more than 3000 nM, 1630 nM and 26%.
With `C/C(=C\[C@H](C(C)C)N(C)C(=O)[C@@H](NC(=O)CC(C)(C)c1ccccc1)C(C)(C)C)C(=O)O`, the half-maximal inhibitory concentration (IC50) is more than 3000 nM in assay [1] (Homo sapiens, KB 3-1); more than 3000 nM in assay [3]; more than 3000 nM in assay [4] (Homo sapiens, KB). The same molecule came in with an inhibition in assay [2] of 21%.
Take `C/C(=C\[C@H](C(C)C)N(C)C(=O)[C@@H](NC(=O)[C@@H](NCC(=O)O)C(C)(C)c1ccccc1)C(C)(C)C)C(=O)O`: the IC50 in assay [1] (Homo sapiens, KB 3-1) was more than 3000 nM; in assay [3], more than 3000 nM; in assay [4] (Homo sapiens, KB), more than 3000 nM. This molecule also gave an inhibition in assay [2] of 35%.
Take `CCN(C(=O)[C@@H](NC(=O)[C@@H](NC)C(C)(C)c1ccccc1)C(C)(C)C)[C@H](/C=C(\C)C(=O)O)C(C)C`: the IC50 in assay [1] (Homo sapiens, KB 3-1) was 109 nM; in assay [3] it was more than 3000 nM; in assay [4] (Homo sapiens, KB), 197 nM. Also, in assay [2], the inhibition amounted to 11%.
The matching figures for `CN[C@H](C(=O)N[C@@H](C(=O)N(C)[C@H](/C=C(\C)C(=O)O)C(C)C)C(C)(C)C)C(C)(C)c1ccccc1`: more than 3000 nM, more than 3000 nM, more than 3000 nM and 1%.
On the same counts, the results for `CN[C@H](C(=O)N(C)[C@H](C(=O)N(C)[C@H](/C=C(\C)C(=O)O)C(C)C)C(C)(C)C)C(C)(C)c1ccccc1` are more than 3000 nM, more than 3000 nM, more than 3000 nM and 4%.
The matching figures for `CN[C@H](C(=O)N[C@H](C(=O)N(C)[C@@H](/C=C(\C)C(=O)O)C(C)C)C(C)(C)C)C(C)(C)c1ccccc1` (single isomer, unassigned): 605 nM, more than 3000 nM, 1650 nM and 0%.
Turning to `CN[C@H](C(=O)N[C@H](C(=O)N(C)[C@H](/C=C(\C)C(=O)O)C(C)C)C(C)(C)C)C(C)(C)C`, the IC50 in assay [1] (Homo sapiens, KB 3-1) was 114 nM; in assay [3], more than 3000 nM; in assay [4] (Homo sapiens, KB), 180 nM. Further, the inhibition in assay [2] was 43%.
On the same counts, the results for `CC[C@H](NC(=O)[C@@H](NC)C(C)(C)c1ccccc1)C(=O)N(C)[C@H](/C=C(\C)C(=O)O)C(C)C` are 48 nM, 1060 nM, 70 nM and 73%.
On to `C/C(=C\[C@H](C(C)C)N(C)C(=O)[C@@H](NC(=O)[C@@H](N)C(C)(C)c1ccccc1)C(C)(C)C)C(=O)O` (stereo in doubt; 63), for which the inhibition in assay [2] turned out to be 49%.
As for `CCCCCC(C)(C)[C@H](NC)C(=O)N[C@H](C(=O)N(C)[C@H](/C=C(\C)C(=O)O)C(C)C)C(C)(C)C`, the IC50 in assay [1] (Homo sapiens, KB 3-1) came out at 9 nM; in assay [3] it was 513 nM; in assay [4] (Homo sapiens, KB), 19 nM. Also, the inhibition in assay [2] is 72%.
In the case of `CCC(CC)(c1ccccc1)[C@H](NC)C(=O)N[C@H](C(=O)N(C)[C@H](/C=C(\C)C(=O)O)C(C)C)C(C)(C)C`, the IC50 worked out at 8.5 nM in assay [1] (Homo sapiens, KB 3-1); 479 nM in assay [3]; 18 nM in assay [4] (Homo sapiens, KB). The inhibition in assay [2] turned out to be 86%.
The matching figures for `CC[C@@H](C(=O)N[C@H](C(=O)N(C)[C@H](/C=C(\C)C(=O)O)C(C)C)C(C)(C)C)C(C)(C)c1ccccc1`: 912 nM, 5250 nM, 1200 nM and 54%.
On the same counts, the results for `CN[C@@H](Cc1ccccc1)C(=O)N[C@H](C(=O)N(C)[C@H](/C=C(\C)C(=O)O)C(C)C)C(C)(C)C` are 603 nM, more than 3000 nM, 646 nM and 66%.
On the same counts, the results for `CN[C@H](C(=O)N[C@H](C(=O)N(C)[C@H](/C=C(\C)C(=O)O)C(C)C)C(C)(C)C)[C@H](C)c1ccccc1` are 438 nM, more than 3000 nM, 584 nM and 77%.
In the case of `C/C(=C\[C@H](C(C)C)N(C)C(=O)[C@@H](NC(=O)[C@@H](C(C)(C)c1ccccc1)S(C)(=O)=O)C(C)(C)C)C(=O)O`, the IC50 in assay [1] (Homo sapiens, KB 3-1) is 1750 nM; in assay [3], more than 3000 nM; in assay [4] (Homo sapiens, KB), 2110 nM. For the same molecule, the inhibition in assay [2] came to 80%.
The molecule `C/C(=C\[C@H](C(C)C)N(C)C(=O)[C@@H](NC(=O)[C@@H](N)C(C)(C)c1ccccc1)C(C)(C)C)C(=O)O` (stereo in doubt; 20) [listing 2 of 2 here] showed an inhibition in assay [2] of 95%.
